Experimental data as given in ChEMBL document CHEMBL4130545, “Lupane-Type Triterpenes of Phoradendron vernicosum” (J Nat Prod, 2017).

Experiments:
HeLa [1] = experiment: Cytotoxic activity in human HeLa cells by sulforhodamine B assay; assay type: functional
Outline: (§1)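 Cell lines grown in D-MEM with 10% (v/v) FBS, 100 U/mL penicillin G and 100 μg/mL streptomycin at 37 °C, 5% CO2, 95% humidity. Cytotoxicity was measured by the Skehan method. CC50 was taken as the concentration that reduces cell growth by 50%. Docetaxel served as positive control, and each test was run in triplicate.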

SiHa [2] = experiment: Cytotoxic activity in human SiHa cells by sulforhodamine B assay; assay type: functional; outline: as §1
MCF7 [3] = experiment: Cytotoxic activity in human MCF7 cells by sulforhodamine B assay; assay type: functional; outline: as §1
MDA-MB-231 [4] = experiment: Cytotoxic activity in human MDA-MB-231 cells by sulforhodamine B assay; assay type: functional; outline: as §1
DU-145 [5] = experiment: Cytotoxic activity in human DU145 cells by sulforhodamine B assay; assay type: functional; outline: as §1
KB [6] = experiment: Cytotoxic activity in human KB cells by sulforhodamine B assay; assay type: functional; outline: as §1
HEp-2 [7] = experiment: Cytotoxic activity in human Hep2 cells by sulforhodamine B assay; assay type: functional; outline: as §1
[8] = Cytotoxic activity in African green monkey Vero cells by sulforhodamine B assay; assay type: cell-based; settings: chlorocebus sabaeus
Outline: (§2)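 Cells grown in D-MEM with 10% (v/v) FBS, 100 U/mL penicillin G and 100 μg/mL streptomycin, at 37 °C under 5% CO2 and 95% humidity. Cytotoxic and antiproliferative effects were measured by the sulforhodamine B method of Skehan et al. CC50 (cytotoxic) or IC50 (antiproliferative) is the concentration giving 50% growth reduction. Docetaxel was the positive control. Triplicate tests.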

[9] = Cytotoxic activity in HEK293 cells by sulforhodamine B assay; assay type: cell-based; settings: human; outline: as §2
[10] = Selectivity index, ratio of cytotoxic CC50 for African green monkey Vero cells to cytotoxic CC50 for human HeLa cells; assay type: toxicity; settings: Vero cells versus HeLa cells, read-out: Selectivity Index
Outline: (§3)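 Selectivity index for harmfulness to normal cells: the normal-cell (Vero or HEK293) CC50 or IC50 over the cancer-cell value from the same assay type. Each value is from sulforhodamine B growth-reduction tests done in triplicate in D-MEM/10% FBS at 37 °C, 5% CO2.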

[11] = Selectivity index, ratio of cytotoxic CC50 for African green monkey Vero cells to cytotoxic CC50 for human SiHa cells; assay type: toxicity; settings: Vero cells versus SiHa cells, read-out: Selectivity Index; outline: as §3
[12] = Selectivity index, ratio of cytotoxic CC50 for African green monkey Vero cells to cytotoxic CC50 for human MCF7 cells; assay type: toxicity; settings: Vero cells versus MCF7 cells, read-out: Selectivity Index; outline: as §3
[13] = Selectivity index, ratio of cytotoxic CC50 for African green monkey Vero cells to cytotoxic CC50 for human MDA-MB-231 cells; assay type: toxicity; settings: Vero cells versus MDA-MB-231 cells, read-out: Selectivity Index; outline: as §3
[14] = Selectivity index, ratio of cytotoxic CC50 for African green monkey Vero cells to cytotoxic CC50 for human KB cells; assay type: toxicity; settings: Vero cells versus KB cells, read-out: Selectivity Index; outline: as §3
[15] = Selectivity index, ratio of cytotoxic CC50 for African green monkey Vero cells to cytotoxic CC50 for human Hep2 cells; assay type: toxicity; settings: Vero cells versus Hep2 cells, read-out: Selectivity Index
[16] = Selectivity index, ratio of cytotoxic CC50 for HEK293 cells to cytotoxic CC50 for human HeLa cells; assay type: toxicity; settings: HEK293 cells versus HeLa cells, read-out: Selectivity Index; outline: as §3
[17] = Selectivity index, ratio of cytotoxic CC50 for HEK293 cells to cytotoxic CC50 for human SiHa cells; assay type: toxicity; settings: HEK293 cells versus SiHa cells, read-out: Selectivity Index; outline: as §3
[18] = Selectivity index, ratio of cytotoxic CC50 for HEK293 cells to cytotoxic CC50 for human MCF7 cells; assay type: toxicity; settings: HEK293 cells versus MCF7 cells, read-out: Selectivity Index; outline: as §3
[19] = Selectivity index, ratio of cytotoxic CC50 for HEK293 cells to cytotoxic CC50 for human MDA-MB-231 cells; assay type: toxicity; settings: HEK293 cells versus MDA-MB-231 cells, read-out: Selectivity Index; outline: as §3
[20] = Selectivity index, ratio of cytotoxic CC50 for HEK293 cells to cytotoxic CC50 for human KB cells; assay type: toxicity; settings: HEK293 cells versus KB cells, read-out: Selectivity Index; outline: as §3
[21] = Selectivity index, ratio of cytotoxic CC50 for HEK293 cells to cytotoxic CC50 for human Hep2 cells; assay type: toxicity; settings: HEK293 cells versus Hep2 cells, read-out: Selectivity Index; outline: as §3
HeLa [22] = experiment: Antiproliferative activity in human HeLa cells by sulforhodamine B assay; assay type: functional, cell-based; outline: as §2
SiHa [23] = experiment: Antiproliferative activity in human SiHa cells by sulforhodamine B assay; assay type: functional, cell-based; outline: as §2
MCF7 [24] = experiment: Antiproliferative activity in human MCF7 cells by sulforhodamine B assay; assay type: functional, cell-based; outline: as §2
MDA-MB-231 [25] = experiment: Antiproliferative activity in human MDA-MB-231 cells by sulforhodamine B assay; assay type: functional, cell-based; outline: as §2
DU-145 [26] = experiment: Antiproliferative activity in human DU145 cells by sulforhodamine B assay; assay type: functional, cell-based; outline: as §2
KB [27] = experiment: Antiproliferative activity in human KB cells by sulforhodamine B assay; assay type: functional, cell-based; outline: as §2
HEp-2 [28] = experiment: Antiproliferative activity in human Hep2 cells by sulforhodamine B assay; assay type: functional, cell-based; outline: as §2
Vero = experiment: Antiproliferative activity in African green monkey Vero cells by sulforhodamine B assay; assay type: cell-based; settings: Chlorocebus sabaeus; outline: as §2
HEK293 = experiment: Antiproliferative activity in HEK293 cells by sulforhodamine B assay; assay type: cell-based; settings: Homo sapiens; outline: as §2
[29] = Selectivity index, ratio of antiproliferative IC50 for African green monkey Vero cells to antiproliferative IC50 for human HeLa cells; assay type: toxicity; settings: Vero cells versus HeLa cells, read-out: Ratio IC50; outline: as §3
[30] = Selectivity index, ratio of antiproliferative IC50 for African green monkey Vero cells to antiproliferative IC50 for human SiHa cells; assay type: toxicity; settings: Vero cells versus SiHa cells, read-out: Ratio IC50; outline: as §3
[31] = Selectivity index, ratio of antiproliferative IC50 for African green monkey Vero cells to antiproliferative IC50 for human MCF7 cells; assay type: toxicity; settings: Vero cells versus MCF7 cells, read-out: Ratio IC50; outline: as §3
[32] = Selectivity index, ratio of antiproliferative IC50 for African green monkey Vero cells to antiproliferative IC50 for human KB cells; assay type: toxicity; settings: Vero cells versus KB cells, read-out: Ratio IC50; outline: as §3
[33] = Selectivity index, ratio of antiproliferative IC50 for HEK293 cells to antiproliferative IC50 for human HeLa cells; assay type: toxicity; settings: HEK293 cells versus HeLa cells, read-out: Ratio IC50; outline: as §3
[34] = Selectivity index, ratio of antiproliferative IC50 for HEK293 cells to antiproliferative IC50 for human SiHa cells; assay type: toxicity; settings: HEK293 cells versus SiHa cells, read-out: Ratio IC50; outline: as §3
[35] = Selectivity index, ratio of antiproliferative IC50 for HEK293 cells to antiproliferative IC50 for human MCF7 cells; assay type: toxicity; settings: HEK293 cells versus MCF7 cells, read-out: Ratio IC50; outline: as §3
[36] = Selectivity index, ratio of antiproliferative IC50 for HEK293 cells to antiproliferative IC50 for human KB cells; assay type: toxicity; settings: HEK293 cells versus KB cells, read-out: Ratio IC50; outline: as §3
[37] = Selectivity index, ratio of cytotoxic CC50 for African green monkey Vero cells to cytotoxic CC50 for human DU145 cells; assay type: toxicity; settings: Vero cells versus DU145 cells, read-out: Selectivity Index; outline: as §3
[38] = Selectivity index, ratio of cytotoxic CC50 for HEK293 cells to cytotoxic CC50 for human DU145 cells; assay type: toxicity; settings: HEK293 cells versus DU145 cells, read-out: Selectivity Index
[39] = Selectivity index, ratio of antiproliferative IC50 for African green monkey Vero cells to antiproliferative IC50 for human MDA-MB-231 cells; assay type: toxicity; settings: Vero cells versus MDA-MB-231 cells, read-out: Ratio IC50
[40] = Selectivity index, ratio of antiproliferative IC50 for African green monkey Vero cells to antiproliferative IC50 for human DU145 cells; assay type: toxicity; settings: Vero cells versus DU145 cells, read-out: Ratio IC50
[41] = Selectivity index, ratio of antiproliferative IC50 for African green monkey Vero cells to antiproliferative IC50 for human Hep2 cells; assay type: toxicity; settings: Vero cells versus Hep2 cells, read-out: Ratio IC50; outline: as §3
[42] = Selectivity index, ratio of antiproliferative IC50 for HEK293 cells to antiproliferative IC50 for human MDA-MB-231 cells; assay type: toxicity; settings: HEK293 cells versus MDA-MB-231 cells, read-out: Ratio IC50
[43] = Selectivity index, ratio of antiproliferative IC50 for HEK293 cells to antiproliferative IC50 for human DU145 cells; assay type: toxicity; settings: HEK293 cells versus DU145 cells, read-out: Ratio IC50
[44] = Selectivity index, ratio of antiproliferative IC50 for HEK293 cells to antiproliferative IC50 for human Hep2 cells; assay type: toxicity; settings: HEK293 cells versus Hep2 cells, read-out: Ratio IC50

## C=C(C)[C@@H]1CC[C@]2(C(=O)O)CC[C@]3(C)[C@H](CC[C@@H]4[C@@]5(C)CC[C@H](O)C(C)(C)[C@@H]5CC[C@]43C)[C@@H]12 [BETULINIC ACID]
HeLa [1]
  CC50: 32600 nM
SiHa [2]
  CC50: 28900 nM
MCF7 [3]
  CC50: 49600 nM
MDA-MB-231 [4]
  CC50: 94300 nM
DU-145 [5]
  CC50: > 500000 nM
KB [6]
  CC50: 15600 nM
HEp-2 [7]
  CC50: 48200 nM
[8]
  CC50: 38100 nM
[9]
  CC50: 80000 nM
[10]
  selectivity ratio: 1.6
[11]
  selectivity ratio: 13
[12]
  selectivity ratio: 0.7
[13]
  selectivity ratio: 0.4
[14]
  selectivity ratio: 2.4
[15]
  selectivity ratio: 1.3
[16]
  selectivity ratio: 2.5
[17]
  selectivity ratio: 2.8
[18]
  selectivity ratio: 1.6
[19]
  selectivity ratio: 0.8
[20]
  selectivity ratio: 5.1
[21]
  selectivity ratio: 1.6
HeLa [22]
  IC50: 47600 nM
SiHa [23]
  IC50: 70100 nM
MCF7 [24]
  IC50: 56300 nM
MDA-MB-231 [25]
  IC50: > 500000 nM
DU-145 [26]
  IC50: > 500000 nM
KB [27]
  IC50: 28100 nM
HEp-2 [28]
  IC50: > 500000 nM
Vero
  IC50: 72100 nM
HEK293
  IC50: 336000 nM
[29]
  selectivity ratio: 1.5
[30]
  selectivity ratio: 1
[31]
  selectivity ratio: 1.3
[32]
  selectivity ratio: 2.6
[33]
  selectivity ratio: 7
[34]
  selectivity ratio: 4.8
[35]
  selectivity ratio: 6
[36]
  selectivity ratio: 12

## CC(=O)O[C@@]12CO[C@@H]1C[C@H](O)[C@@]1(C)C(=O)[C@H](O)C3=C(C)[C@@H](OC(=O)[C@H](O)[C@@H](NC(=O)OC(C)(C)C)c4ccccc4)C[C@@](O)([C@@H](OC(=O)c4ccccc4)[C@H]21)C3(C)C [DOCETAXEL ANHYDROUS]
HeLa [1]
  CC50: 90 nM
SiHa [2]
  CC50: 220 nM
MCF7 [3]
  CC50: 10 nM
MDA-MB-231 [4]
  CC50: 190 nM
DU-145 [5]
  CC50: 810 nM
KB [6]
  CC50: 180 nM
HEp-2 [7]
  CC50: 60 nM
[8]
  CC50: 1300 nM
[9]
  CC50: 1600 nM
[10]
  selectivity ratio: 14.4
[11]
  selectivity ratio: 5.9
[12]
  selectivity ratio: 130
[13]
  selectivity ratio: 6.8
[37]
  selectivity ratio: 1.6
[14]
  selectivity ratio: 7.2
[15]
  selectivity ratio: 21.6
[16]
  selectivity ratio: 17.7
[17]
  selectivity ratio: 7.3
[18]
  selectivity ratio: 160
[19]
  selectivity ratio: 8.4
[38]
  selectivity ratio: 2
[20]
  selectivity ratio: 8.8
[21]
  selectivity ratio: 26.6
HeLa [22]
  IC50: 70 nM
SiHa [23]
  IC50: 90 nM
MCF7 [24]
  IC50: 10 nM
MDA-MB-231 [25]
  IC50: 70 nM
DU-145 [26]
  IC50: 10 nM
KB [27]
  IC50: 50 nM
HEp-2 [28]
  IC50: 60 nM
Vero
  IC50: 130 nM
HEK293
  IC50: 110 nM
[29]
  selectivity ratio: 1.9
[30]
  selectivity ratio: 1.4
[31]
  selectivity ratio: 13
[39]
  selectivity ratio: 1.9
[40]
  selectivity ratio: 13
[32]
  selectivity ratio: 2.6
[41]
  selectivity ratio: 2.2
[33]
  selectivity ratio: 1.6
[34]
  selectivity ratio: 1.2
[35]
  selectivity ratio: 11
[42]
  selectivity ratio: 1.6
[43]
  selectivity ratio: 11
[36]
  selectivity ratio: 2.2
[44]
  selectivity ratio: 1.8
